This is an account of results in PubChem BioAssay.

“And” between values parts separate entries of the source, which are not always exact repeats. Identical values can stand only once. The source made the active and inactive calls.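 The calls were made as follows, unless noted: active = inhibition at or above 50% relative to wild type and mutant plate controls; inactive = inhibition below 50%.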

The nature of assay [1]: inhibitors of TNFa-induced NFkB p65 translocation, primary screen, imaging, HUVEC, MLSMR starter and 10KST1 sets (AID 438;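 active = inhibition above 20% together with a positive visual image hit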;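 also: compound added about 3h40 before a 20 min TNFalpha stimulation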;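 as to inhibition: signal is the nuclear over cytoplasmic p65 intensity ratio per well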). The conditions noted are these: HUVEC TNFa-induced p65 nuclear translocation; cell count: measured here: nuclei count (cytotoxicity indicator), at 2.08 µM unless noted; inhibition: at 2 µM, stronger effect = higher value unless noted.
A short description of assay [2]: inhibitors of mutant huntingtin aggregation, primary screen, imaging, exon1htt(103Q)mCFP cells, high-content imaging (AID 483;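 active = visual image review flags a hit and inhibition of aggregation exceeds 20%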;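 also: compound exposure lasted 3 days before fixation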;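 as to nuclei count: percent of the per-plate median nuclei count of sample wells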). The note with it: exon1htt(103Q)mCFP cell line, aggregate imaging, at 2 µM; inhibition of aggregation: stronger effect = higher value; nuclei count: measured here: cell count, toxicity.
The nature of assay [3]: inhibitors of E-selectin induction by TNFa, primary screen, imaging, HUVEC, immunofluorescence, MLSMR starter and 10KST1 sets (AID 487;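 active = visually confirmed hit in the image check and inhibition above 20%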;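 as to inhibition: signal is fraction of cell area covered by stained E-selectin grains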;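 as to nuclei count: 100% = median nuclei count of all wells on the same plate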). The note with it: HUVEC TNFalpha-induced E-selectin immunofluorescence imaging, at 2 µM; inhibition: stronger effect = higher value; nuclei count: measured here: cell number, toxicity.
For assay [4], the target named is Voltage-gated potassium channel subunit beta-2 (Rattus norvegicus) (UniProt P62483). Put plainly: KvBeta enzyme negative modulators, primary screen, biochemical, NADPH fluorescence (AID 622;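 active = fluorescence slope higher than the sample average by over 3 SD, cut at about -0.22 in these data, passing the limit was not always enough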;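 also: slope of raw intensity against log time taken from 70 to 1610 s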). The conditions noted are these: recombinant KvBeta, 4-cyanobenzaldehyde reduction, at 10 µM, stronger effect = higher value.
Chain of Voltage-gated potassium channel subunit beta-2 (Rattus norvegicus) (P62483 whole entry, looked up): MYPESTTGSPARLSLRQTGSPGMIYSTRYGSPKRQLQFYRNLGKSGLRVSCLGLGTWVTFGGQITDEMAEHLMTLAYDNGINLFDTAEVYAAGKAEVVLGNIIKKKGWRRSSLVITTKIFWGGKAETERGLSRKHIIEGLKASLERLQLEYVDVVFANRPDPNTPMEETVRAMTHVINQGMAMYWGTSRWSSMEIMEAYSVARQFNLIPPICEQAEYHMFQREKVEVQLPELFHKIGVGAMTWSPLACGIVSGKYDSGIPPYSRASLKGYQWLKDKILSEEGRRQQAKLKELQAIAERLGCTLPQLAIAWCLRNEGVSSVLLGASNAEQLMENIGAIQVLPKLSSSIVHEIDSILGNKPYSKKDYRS
The target is the same in assay [5]. Kind of assay: KvBeta positive modulators, primary screen, biochemical, NADPH fluorescence (AID 623;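 active = NADPH fluorescence slope more negative than the mean of all samples by about 3 SD, 99.7% confidence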;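 also: fluorescence intensity change per second fitted from 20 to 320 s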). The conditions noted are these: Recombinant KvBeta, NADPH fluorescence decrease slope, 10 min; at 10 µM; stronger effect = lower value.
In assay [6] the target is Muscarinic acetylcholine receptor M4 (Homo sapiens) (UniProt P08173). Kind of assay: compounds altering M4/GIRK thallium flux, either direction, primary screen, M4 allosteric agonist project, cell-based, HEK293 M4/GIRK, BTC-AM (AID 625;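 active = fluorescence slope after compound addition differing from the mean of all tested samples at 99.7% confidence, mostly higher but some lower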;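 also: thallium influx through GIRK channels coupled to M4 in HEK293 cells with BTC-AM dye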). The note with it: at 10 µM, actives lie on both sides. The gist of the method:
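assay system = HEK293 cells with M4 receptor and GIRK channels | medium = pH 7.3 thallium assay buffer | doses = 10 µM final, single point | timing = cells overnight at 37 °C, BTC-AM loading 1 h, reads 2 min total | signal = BTC-AM fluorescence, 1 Hz kinetic reads | read-out = post-addition slope, 15–24 s, of baseline-normalized fluorescence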

A short description of assay [7]: inhibitors of Sendai virus-induced IRF3 signaling, primary screen, TLR/RLR signaling modifier project, cell-based, Sendai virus stimulus, luciferase, 10K MLSCN set (AID 602276;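 active = inhibition at or above 50% at 10 µM; inactive = inhibition below 50%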;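 also: firefly luciferase from ISG56 promoter only with Renilla not read in this screen; 0% = Sendai virus plus DMSO and 100% = medium plus DMSO without virus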). The note with it: HEK293 RL24 IRF3 luciferase reporter, at 10 µM, stronger effect = higher value. For orientation: Reporter assays use an easily measured gene product as a stand-in for the process of interest.

Assay [8] in a line: inhibitors of poly I:C-induced TLR3 signaling, primary screen, cell-based, poly I:C stimulus, luciferase, 10K MLSCN set (AID 602277;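 active = inhibition of the reporter signal at or above 50%; inactive = inhibition below 50%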). The note with it: HEK293-TLR3 RL24 IRF3 luciferase reporter, at 10 µM, stronger effect = higher value.
Assay [9] can be described thus: inhibitors of Chlamydomonas gravitaxis, primary screen, whole organism, Chlamydomonas reinhardtii, WT vs cilia-less mutant, absorbance, 96-well (AID 463189).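 Also: 0% = wild type cc124 cells in DMSO and 100% = ciliumless bld1 mutant cells.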 The conditions noted are these: OD600 absorbance, 2 days, at 10 µM, stronger effect = higher value.

Chain of Muscarinic acetylcholine receptor M4 (Homo sapiens) (P08173 whole entry, looked up): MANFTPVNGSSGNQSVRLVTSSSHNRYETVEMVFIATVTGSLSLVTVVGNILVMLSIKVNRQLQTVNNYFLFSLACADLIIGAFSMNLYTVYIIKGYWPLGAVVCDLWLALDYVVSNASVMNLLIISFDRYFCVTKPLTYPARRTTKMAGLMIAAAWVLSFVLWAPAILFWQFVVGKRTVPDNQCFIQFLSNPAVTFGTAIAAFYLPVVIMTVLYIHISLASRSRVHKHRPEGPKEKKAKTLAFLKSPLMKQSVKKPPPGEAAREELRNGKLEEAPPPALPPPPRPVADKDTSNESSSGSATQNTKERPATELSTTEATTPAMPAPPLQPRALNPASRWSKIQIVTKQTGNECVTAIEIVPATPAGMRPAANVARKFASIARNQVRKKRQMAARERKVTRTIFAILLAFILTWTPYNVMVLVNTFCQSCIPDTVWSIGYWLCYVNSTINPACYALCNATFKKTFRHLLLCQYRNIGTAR

Broadly, the inhibition is the change of the read-out against control, counted positive when it falls. In [1], `Cc1cc(NC(=O)COC(=O)c2c(C)nn(Cc3ccccc3)c2Cl)no1` yielded a cell count of 346. Besides, the inhibition in [1] was 7.3% (inactive); in assay [3], -68.8% (inactive); in assay [7], 3.25% (inactive); in assay [8], 12.9% (inactive). Also, the inhibition of aggregation in assay [2] is -4.8% (inactive). Besides, the nuclei count in assay [2] stood at 90.6%; in [3] it was 109%. In addition, the values for the fluorescence slope in assay [4] and in [6] were -0.377 (inactive) and 0.00868 (inactive), respectively. The NADPH fluorescence slope in assay [5] is -0.000127 (inactive).

For `O=c1[nH]c(=O)n(Cc2ccccc2)c(O)c1C=NCCCO`, the cell count in assay [1] amounted to 414. The inhibition is -6.5% (inactive) in assay [1], -59% (inactive) in [3], 16.7% (inactive) in [7] and 16.9% (inactive) in assay [8]. Further, the inhibition of aggregation in [2] is 24.4% (inactive). For the same compound, the results for the nuclei count in assay [2] and in assay [3] were 90.8% and 128%, respectively. For the same compound, the results for the fluorescence slope in assay [4] and in assay [6] were -0.52 (inactive) and 0.00467 (inactive), respectively. Further, the NADPH fluorescence slope in [5] was -3e-05 (inactive).

On to `N#Cc1ccccc1Cn1cc(C(=O)c2ccco2)c2ccccc21`, for which, in [1], the cell count is 353. For the same compound, the inhibition is 6% (inactive) in assay [1], -3.7% (inactive) in [3], 16.6% (inactive) in assay [7] and 15.1% (inactive) in [8]. For the same compound, the inhibition of aggregation in assay [2] is 23.1% (inactive). For the same compound, the nuclei count in [2] was found to be 76.5%; in assay [3], 80.5%. The fluorescence slope in [4] was -0.254 (inactive); in assay [6], 0.00586 (inactive). Further, in [5], the NADPH fluorescence slope was -2.3e-05 (inactive).

In assay [1], `COc1ccccc1N1CCN(Cc2cccc(OC)c2O)CC1` displayed a cell count of 509. Moreover, the inhibition in assay [1] was -6% (inactive); in assay [3], -10% (inactive); in assay [7], 14.4% (inactive); in assay [8], 12.6% (inactive). In [2], the inhibition of aggregation was 23.5% (inactive). Moreover, the figures for the nuclei count in [2] and in [3] were 95.4% and 85.8%, respectively. The fluorescence slope was -0.58 (inactive) in [4] and 0.0035 (inactive) in [6]. The NADPH fluorescence slope in assay [5] is -0.000104 (inactive).

As to `NNC(=O)c1ccc(O)cc1`, the inhibition in [9] is -10.7% (inactive).

With `N#CC(=Cc1ccc(O)c(O)c1)C(N)=S`, in assay [9], the inhibition was 10.3% (inactive).

Turning to `Cc1[nH]c2c(Cl)cccc2c1CCN`, in [1], the cell count worked out at 517. The inhibition is 3.9% (inactive) in assay [1], -19.9% (inactive) in assay [3], 13% (inactive) in assay [7] and 18.6% (inactive) in assay [8]. The inhibition of aggregation in [2] is 1.5% (inactive). In addition, the nuclei count in [2] stood at 86.5%; in assay [3], 110%. Also, the results for the fluorescence slope in assay [4] and in assay [6] were -0.427 (inactive) and 0.0063 (inactive), respectively. For the same compound, in assay [5], the NADPH fluorescence slope was -1.2e-05 (inactive).

Compound `CCC(C)NC(=O)c1c(N)n(CC2CCCO2)c2nc3ccccc3nc12` (configuration not stated) yielded a cell count in assay [1] of 603. Also, the inhibition in assay [1] was -1.4% (inactive); in assay [3], -13.3% (inactive); in [7], 14.8% (inactive); in assay [8] it was 17.6% (inactive). The inhibition of aggregation in assay [2] was -0.7% (inactive). In addition, the nuclei count in assay [2] was found to be 80.9%; in assay [3], 128%. Moreover, the figures for the fluorescence slope in [4] and in assay [6] were -0.058 (active) and 0.00598 (inactive), respectively. The NADPH fluorescence slope in assay [5] was 1.6e-05 (inactive).

With `Cc1cc(N2C(=O)C3CCCN3C2c2cccc(Cl)c2)no1` (configuration not stated), the cell count in [1] came to 465. Also, the inhibition was -3.9% (inactive) in assay [1], 28.8% (inactive) in [3], 13.2% (inactive) in assay [7] and 22.3% (inactive) in assay [8]. The inhibition of aggregation in assay [2] was 8.2% (inactive). The nuclei count in assay [2] was determined as 97.3%; in assay [3], 91.4%. For the same compound, the fluorescence slope was -0.543 (inactive) in [4] and 0.00553 (inactive) in assay [6]. For the same compound, the NADPH fluorescence slope in assay [5] was -2.7e-05 (inactive).

Regarding `CN1C(=O)CCS(=O)(=O)C1c1ccc(Cl)cc1` (configuration not stated), the inhibition in assay [9] is 9.97% (inactive).

In the case of `C/C=C(/C)C(=O)O[C@H]1C(C)=C2[C@H]([C@@H]1OC(=O)CCCCCCC)[C@@](C)(OC(C)=O)C[C@H](OC(=O)CCC)[C@@]1(O)[C@H]2OC(=O)[C@@]1(C)O`, the inhibition in assay [9] is -1.82% (inactive).

Consider `CCCN(CCC)C1CCc2ccc(O)cc2C1` (configuration not stated), for which the inhibition in [9] is 1.06% (inactive).

As for `CC1=NN=C(c2ccc(N)cc2)c2cc3c(cc2C1)OCO3`, in assay [9], the inhibition is -2.8% (inactive).

Take `C=C(C)[C@H]1Cc2c(ccc3c2O[C@@H]2COc4cc(OC)c(OC)cc4[C@@H]2C3=O)O1`: in assay [9], the inhibition is 4.66% (inactive).

Regarding `CCN(CC)c1ncnc2c1ncn2[C@@H]1O[C@H](COP(=O)(O)OP(=O)(O)C(Br)(Br)P(=O)(O)O)[C@@H](O)[C@H]1O`, the inhibition in [9] is -12.6% (inactive).

Turning to `Clc1cccc(N2CCNCC2)c1`, the inhibition in assay [9] is 1.7% (inactive).

As for `CCCN1CCC[C@H](c2cccc(O)c2)C1`, the inhibition in assay [9] was 0.621% (inactive).

Regarding `COc1ccc2[nH]cc(CCN)c2c1`, in assay [9], the inhibition was 3.77% (inactive).

In the case of `Clc1cc(I)cc(Cl)c1NC1=NCCN1`, the inhibition in [9] is 9.51% (inactive).

Consider `CN1CCc2cccc(Cl)c2CC1`, for which the inhibition in assay [9] was 9.04% (inactive).

Take `CC12NC(Cc3ccccc31)c1ccccc12` (configuration not stated): the inhibition in assay [9] is 2.33% (inactive).

In the case of `O=C(O)Cc1cnc[nH]1`, the inhibition in [9] was 2.27% (inactive).

As to `CC(C)Oc1cccnc1N(C)C1CCN(Cc2ccccc2)CC1`, the inhibition in assay [9] was 54.9% (active).

Take `C=C(C)[C@H]1CN[C@H](C(=O)O)[C@H]1CC(=O)O`: the inhibition in assay [9] is -2.25% (inactive).

Take `O=C(O)c1cc[c]([Hg][Cl])cc1`: in assay [9], the inhibition was 9.04% (inactive).

Regarding `CCCCc1ccc(C(=O)O)nc1`, the inhibition in assay [9] is -11.3% (inactive).

On to `O=C(O)C1C2CCC(O2)C1C(=O)O` (configuration not stated), for which, in assay [9], the inhibition is -11.7% (inactive).

As to `Clc1cnc(Oc2ccc(Oc3ncc(Cl)cc3Cl)cc2)c(Cl)c1`, the inhibition in [9] was 2.67% (inactive).

Regarding `Cc1nc(-c2ccc(-c3ccc(C(=O)N4CCc5cc6c(cc54)C4(CCN(C)CC4)CO6)cc3)c(C)c2)no1`, the inhibition in [9] is 141% (active).

With `COc1ccc(CCN)cc1O`, the inhibition in assay [9] was 4.96% (inactive).

For `COc1ccc2c(c1OC)C(=O)O[C@H]2[C@@H]1c2cc3c(cc2CCN1C)OCO3`, the inhibition in assay [9] was -6.11% (inactive).

`C=CCN1CCc2cccc3c2[C@H]1Cc1ccc(O)c(O)c1-3`: in assay [9], the inhibition is 6.2% (inactive).

Consider `CCS(=O)(=O)Nc1cccc(C(=C2CCCCC2)c2cnc[nH]2)c1`, for which the inhibition in assay [9] was 2.69% (inactive).

In the case of `Cc1nccc2c1[nH]c1ccccc12`, in assay [9], the inhibition was 10.4% (inactive).

Regarding `CCCN1CCO[C@@H]2c3cc(O)ccc3OC[C@H]21`, in assay [9], the inhibition was 3.37% (inactive) and -1.05% (inactive).

Turning to `C#CCN[C@H](C)Cc1ccccc1`, the inhibition in [9] was 20.4% (inactive).

On to `CC(O)C(C)OC(=O)[C@@H]1C[C@@H]2c3cccc4c3c(cn4C(C)C)C[C@H]2N(C)C1` (some centres not stated), for which the inhibition in [9] was 33.8% (inactive).
